Tests used:
[1] = test system: Human immunodeficiency virus 1; assay: Antiviral activity against HIV1 with reverse transcriptase K103N mutation in MT4 cells assessed as inhibition of viral induced cytopathic effect by MTT method; type: functional, organism-based; settings: Human immunodeficiency virus 1, MT4
Outline: (§1)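 MT-4 cells infected with the HIV-1 NNRTI-resistant mutant strain. Viable cells scored at day 5 post-infection by the MTT tetrazolium colorimetric method. […] Values are means ± SD from at least two experiments.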

[2] = test system: Human immunodeficiency virus 1; assay: Antiviral activity against HIV1 with reverse transcriptase Y181C mutation in MT4 cells assessed as inhibition of viral induced cytopathic effect by MTT method; type: functional, organism-based; settings: Human immunodeficiency virus 1, MT4; outline: as §1
[3] = test system: Human immunodeficiency virus 1; assay: Antiviral activity against HIV1 with reverse transcriptase Y188L mutation in MT4 cells assessed as inhibition of viral induced cytopathic effect by MTT method; type: functional, organism-based; settings: Human immunodeficiency virus 1, MT4
Outline: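 MT-4 cells infected with the HIV-1 NNRTI-resistant mutant strain. Viable cells scored at day 5 post-infection by the MTT tetrazolium colorimetric method. Values are means ± SD from at least two experiments.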

[4] = Cytotoxicity against MT4 cells after 4 days by MTT method; type: cell-based; settings: human
Outline: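 Mock-infected (noninfected) MT-4 cells, run in parallel with the antiviral test. Viable cells read by the MTT tetrazolium colorimetric method. […] Means ± SD from at least two experiments. The top concentration was limited where compounds precipitated in the culture medium.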

[5] = Selectivity index, ratio of CC50 for MT4 cells to EC50 for HIV1 NL43 infected MT4 cells; type: functional
[6] = test system: Human immunodeficiency virus 1; assay: Antiviral activity against HIV1 with reverse transcriptase IRLL98 mutation in MT4 cells assessed as inhibition of viral induced cytopathic effect by MTT method; type: functional, organism-based; settings: Human immunodeficiency virus 1, MT4
[7] = Resistance index, Ratio of EC50 for drug-resistant HIV1 with RT Y181C mutation in MT4 cells to EC50 for HIV1 NL43 in MT4 cells
[8] = Resistance index, Ratio of EC50 for drug-resistant HIV1 with RT IRLL98 mutation in MT4 cells to EC50 for HIV1 NL43 in MT4 cells
[9] = test system: Human immunodeficiency virus 1; assay: Antiviral activity against HIV1 NL43 in MT4 cells assessed as inhibition of viral induced cytopathic effect after 5 days by MTT method; settings: Human immunodeficiency virus 1, NL43, MT4, 120 h
[10] = Inhibition of HIV1 reverse transcriptase Y1811 mutant; set-up: species or system Human immunodeficiency virus 1
Outline: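 Recombinant HIV-1 RT Y181I mutant, purified to >95%, 10 min preincubation with inhibitor. Radioactive nucleotide incorporation into poly(rA)/oligo(dT) 10:1 was followed at varied nucleotide substrate levels, sampling every 2 min for initial velocities. Inhibitor spanned 0.2–5 Ki. Ki came from Lineweaver-Burk and Dixon plots. Means ± SD of at least three experiments.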

[11] = molecular target: Human immunodeficiency virus type 1 reverse transcriptase (Human immunodeficiency virus 1, UniProt Q72547, V106A); assay: Inhibition of HIV1 reverse transcriptase V106A mutant

Row | SMILES | EC50 [1] [µM] | EC50 [2] [µM] | EC50 [3] [µM] | CC50 at 96 h [4] [µM] | Ratio CC50/EC50 [5] | EC50 [6] [µM] | Ratio EC50 [7] | Ratio EC50 [8] | EC50 [9] [µM] | Ki [10] [µM] | Ki [11] [µM]
1 | CC1CCCN(c2nc(Cc3c(F)cccc3F)cc(=O)[nH]2)C1 (stereo not drawn) | > 10 | 0.43 | > 10 | > 78 | >2437 | 1.8 | 13 | 56 | 0.032 | – | –
2 | Cc1ccnc2c1NC(=O)c1cccnc1N2C1CC1 [NEVIRAPINE] | 1.8 | 0.87 | – | > 7 | – | 9.9 | – | – | 0.08 | 35 | –
3 | Cc1c(C(C)c2c(F)cccc2F)nc(N2CCCCCC2)[nH]c1=O (stereo not drawn) | – | – | – | > 72 | >8000 | – | – | – | 0.009 | – | –
4 | Cc1c(Cc2c(F)cccc2F)nc(N2CCC3(CC2)OCCO3)[nH]c1=O | – | – | – | > 66 | >101 | – | – | – | 0.65 | – | –
5 | Cc1c(Cc2c(F)cccc2N2CCCC2)nc(N2CCCC2)[nH]c1=O | – | – | – | > 70 | >113 | – | – | – | 0.62 | – | 0.5
6 | O=c1cc(Cc2c(F)cccc2F)nc(-n2cccc2)[nH]1 | – | – | – | > 87 | >5 | – | – | – | 17.3 | – | –
7 | CCCN(C)c1nc(Cc2c(F)cccc2F)cc(=O)[nH]1 | – | – | – | 85 | 9444 | – | – | – | 0.009 | – | –
8 | CCCN(CCC)c1nc(Cc2c(F)cccc2F)c(C)c(=O)[nH]1 | – | – | – | > 74 | >35 | – | – | – | 2.09 | – | –
9 | Cc1c(Cc2c(F)cccc2F)nc(N(C)c2ccccc2)[nH]c1=O | – | – | – | > 73 | >849 | – | – | – | 0.086 | – | –
10 | CC1CCN(c2nc(Cc3c(F)cccc3F)cc(=O)[nH]2)CC1 | > 10 | 1.29 | > 10 | > 78 | >2229 | 4.6 | 37 | 131 | 0.035 | – | –
11 | CCN(C)c1nc(Cc2c(F)cccc2F)cc(=O)[nH]1 | > 10 | 0.5 | > 10 | > 89 | >6846 | 2 | 38 | 154 | 0.013 | – | –
12 | O=c1cc(Cc2c(F)cccc2F)nc(N2CCC3(CC2)OCCO3)[nH]1 | – | – | – | > 69 | >31 | – | – | – | 2.22 | – | –
13 | O=c1cc(Cc2c(F)cccc2F)nc(N2CCCC2)[nH]1 | > 10 | > 10 | > 10 | > 86 | >925 | > 10 | – | – | 0.093 | – | –
14 | CCN(CC)c1nc(Cc2c(F)cccc2F)cc(=O)[nH]1 | – | – | – | > 85 | >639 | – | – | – | 0.133 | – | –
15 | CC(C)N(C)c1nc(Cc2c(F)cccc2F)cc(=O)[nH]1 | > 10 | 0.03 | > 10 | 85 | 10625 | 0.18 | 4 | 22 | 0.008 | – | –
16 | Cc1c(C(C)c2c(Cl)cccc2Cl)nc(N(C)C)[nH]c1=O (stereo not drawn) | – | – | – | 35 | 1167 | – | – | – | 0.03 | – | –
17 | O=c1cc(Cc2c(F)cccc2F)nc(N2CCCCCC2)[nH]1 | > 10 | 0.43 | > 10 | > 78 | >3545 | 1.4 | 19 | 64 | 0.022 | – | –
18 | O=C1Nc2ccc(Cl)cc2C(C#CC2CC2)(C(F)(F)F)O1 (single isomer, unassigned) [EFAVIRENZ] | 0.09 | 0.006 | 0.23 | > 0.3 | – | 0.08 | – | – | – | – | –
19 | Cc1c(Cc2c(F)cccc2F)nc(N2CCC(C)CC2)[nH]c1=O | > 10 | – | > 10 | > 75 | >750 | > 10 | – | – | 0.1 | – | 0.5
20 | Cc1c(Cc2c(F)cccc2F)nc(N2CCCC(C)C2)[nH]c1=O (stereo not drawn) | > 10 | 0.57 | > 10 | > 75 | >4167 | 2.1 | 32 | 117 | 0.018 | – | –
21 | CCCN(CCC)c1nc(Cc2c(F)cccc2F)cc(=O)[nH]1 | – | – | – | > 78 | >44 | – | – | – | 1.78 | – | –
22 | O=c1cc(Cc2c(F)cccc2N2CCCC2)nc(N2CCCC2)[nH]1 | – | – | – | > 73 | >103 | – | – | – | 0.71 | – | –
23 | Cc1c(Cc2c(F)cccc2F)nc(N2CCCCC2C)[nH]c1=O (stereo not drawn) | > 10 | 0.14 | > 10 | 75 | 8333 | 1.4 | 16 | 156 | 0.009 | – | –
24 | CC1CCCCN1c1nc(Cc2c(F)cccc2F)cc(=O)[nH]1 (stereo not drawn) | > 10 | 1.14 | > 10 | > 78 | >729 | 3 | 11 | 28 | 0.107 | – | –
25 | Cc1c(C(C)c2ccccc2F)nc(N(C)C)[nH]c1=O (stereo not drawn) | – | – | – | 44 | 7333 | – | – | – | 0.006 | – | –
26 | CCN(CC)c1nc(Cc2c(F)cccc2F)c(C)c(=O)[nH]1 | – | – | – | > 81 | >2700 | – | – | – | 0.03 | – | –
27 | Cc1c(Cc2c(F)cccc2F)nc(N2CCCC2)[nH]c1=O | > 10 | 5.15 | > 10 | > 82 | >2562 | > 10 | 161 | – | 0.032 | – | –
28 | Cc1c(Cc2c(F)cccc2F)nc(N2CCCCCC2)[nH]c1=O | > 10 | 0.57 | > 10 | > 75 | >1500 | 1.7 | 11 | 34 | 0.05 | – | 0.5

Source: ChEMBL document CHEMBL1137561 (J Med Chem, 2007)
